Columns and labels:
Type in all cases: cell-based
[1] = target: Protein kinase C delta type (Homo sapiens, UniProt Q05655); assay: Activation of PKCdelta (unknown origin) expressed in HEK293 cells harboring GFP-tagged RasGRP3 assessed as phosphorylation at ser299 residues after 30 mins by immunoblot method
Outline: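 Cells are GFP-RasGRP3-transfected HEK293, grown in EMEM + 10% FBS. Exposed 30 min at 37 °C, 5% CO2, to half-log concentrations up to 10 µM, 1000 nM PMA or DMSO. Lysed in RIPA with protease and phosphatase inhibitors. 50 µg protein run on 10% SDS-PAGE and blotted for phospho-PKCδ S299; anti-GFP used as loading control. Signal normalised to 1000 nM PMA. EC50 is the mean of n = 3.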

Homo sapiens = species on record: Homo sapiens; assay: Selectivity ratio of EC50 for PKCdelta (unknown origin) expressed in HEK293 cells harboring GFP-tagged RasGRP3 to EC50 for GFP-tagged RasGRP3 (unknown origin) expressed in HEK293 cells
Outline: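 One EC50 comes from PKCδ S299 phosphorylation on immunoblot, the other from Ras-GTP pulled down on Raf1-RBD. Both signals normalised to 1000 nM PMA. EC50s above 10 µM are extrapolated.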

[2] = target: T1, Ras guanyl-releasing protein 3 (Homo sapiens, UniProt Q8IV61); assay: Activation of GFP-tagged RasGRP3 (unknown origin) expressed in HEK293 cells after 30 mins by immunoblot method
T1 sequence (Q8IV61 whole entry): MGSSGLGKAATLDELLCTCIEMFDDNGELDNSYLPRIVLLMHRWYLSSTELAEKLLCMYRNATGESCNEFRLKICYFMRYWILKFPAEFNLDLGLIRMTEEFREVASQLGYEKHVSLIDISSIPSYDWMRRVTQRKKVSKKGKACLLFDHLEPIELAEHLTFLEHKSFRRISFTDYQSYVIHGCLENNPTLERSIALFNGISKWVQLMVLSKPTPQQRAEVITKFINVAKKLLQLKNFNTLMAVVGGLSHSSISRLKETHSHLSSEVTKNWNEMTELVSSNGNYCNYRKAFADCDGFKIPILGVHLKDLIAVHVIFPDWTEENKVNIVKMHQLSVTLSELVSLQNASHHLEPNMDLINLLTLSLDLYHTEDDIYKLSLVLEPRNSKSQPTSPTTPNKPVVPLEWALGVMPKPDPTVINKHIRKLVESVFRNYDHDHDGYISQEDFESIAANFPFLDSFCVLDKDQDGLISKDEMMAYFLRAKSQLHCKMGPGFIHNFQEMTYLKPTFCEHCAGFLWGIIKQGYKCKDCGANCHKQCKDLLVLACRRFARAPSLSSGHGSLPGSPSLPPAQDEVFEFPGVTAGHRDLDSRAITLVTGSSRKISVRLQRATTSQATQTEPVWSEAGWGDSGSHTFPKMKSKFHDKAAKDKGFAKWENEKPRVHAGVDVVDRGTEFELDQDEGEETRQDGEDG
Outline: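 HEK293 cells grown in EMEM + 10% FBS, transfected after 48 h with GFP-RasGRP3 (Lipofectamine Plus). Treated 30 min at 37 °C, 5% CO2, with half-log increasing concentrations up to 10 µM, 1000 nM PMA or DMSO. Active Ras pulled down from lysates on Raf1-RBD agarose (60 min, 4 °C), immunoblotted with anti-Pan-Ras. Band intensity normalised to 1000 nM PMA. EC50 is the mean of n = 3.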

Protein kinase C delta type, sequence (Q05655 whole entry): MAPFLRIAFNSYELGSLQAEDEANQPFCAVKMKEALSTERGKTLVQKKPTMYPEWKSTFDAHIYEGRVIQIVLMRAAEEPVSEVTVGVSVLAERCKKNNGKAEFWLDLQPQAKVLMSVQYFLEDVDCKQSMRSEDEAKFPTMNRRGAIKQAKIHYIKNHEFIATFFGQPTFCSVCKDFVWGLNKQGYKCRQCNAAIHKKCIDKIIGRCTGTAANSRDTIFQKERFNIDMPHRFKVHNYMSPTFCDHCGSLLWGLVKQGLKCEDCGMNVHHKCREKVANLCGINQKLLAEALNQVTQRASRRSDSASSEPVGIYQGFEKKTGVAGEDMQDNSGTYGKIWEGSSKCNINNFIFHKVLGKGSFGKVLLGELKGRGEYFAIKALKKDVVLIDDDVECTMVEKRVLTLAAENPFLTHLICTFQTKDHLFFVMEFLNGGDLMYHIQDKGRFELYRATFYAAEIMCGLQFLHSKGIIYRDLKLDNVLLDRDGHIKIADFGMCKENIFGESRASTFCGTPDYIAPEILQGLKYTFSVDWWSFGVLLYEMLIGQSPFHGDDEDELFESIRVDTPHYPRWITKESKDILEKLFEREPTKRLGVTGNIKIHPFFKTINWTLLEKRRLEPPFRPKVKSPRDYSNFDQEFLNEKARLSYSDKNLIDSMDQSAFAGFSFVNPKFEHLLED

## CCCCCCCCCCCCCC(=O)O[C@@H]1[C@@H](C)[C@@]2(O)[C@@H](C=C(CO)C[C@]3(O)C(=O)C(C)=C[C@@H]23)[C@@H]2C(C)(C)[C@]12OC(C)=O [PHORBOL MYRISTATE ACETATE]
[1]
  EC50: 290 nM
Homo sapiens
  Ratio EC50: 3.5
[2]
  EC50: 82 nM

— ChEMBL document CHEMBL4130626, “α-Arylidene Diacylglycerol-Lactones (DAG-Lactones) as Selective Ras Guanine-Releasing Protein 3 (RasGRP3) Ligands” (J Med Chem, 2018)
